This is an account of results in ChEMBL document CHEMBL2169822, “Discovery and optimization of 1,3,4-trisubstituted-pyrazolone derivatives as novel, potent, and nonsteroidal farnesoid X receptor (FXR) selective antagonists” (J Med Chem, 2012).

Each structure is given as a SMILES string. pIC50, pKd: −log10 of the molar value. Active and inactive are the calls of the source. The rule behind the calls is not given here.

The target of experiment [1] is T1, Glucocorticoid receptor (Homo sapiens) (UniProt P04150).
T1 sequence (whole entry): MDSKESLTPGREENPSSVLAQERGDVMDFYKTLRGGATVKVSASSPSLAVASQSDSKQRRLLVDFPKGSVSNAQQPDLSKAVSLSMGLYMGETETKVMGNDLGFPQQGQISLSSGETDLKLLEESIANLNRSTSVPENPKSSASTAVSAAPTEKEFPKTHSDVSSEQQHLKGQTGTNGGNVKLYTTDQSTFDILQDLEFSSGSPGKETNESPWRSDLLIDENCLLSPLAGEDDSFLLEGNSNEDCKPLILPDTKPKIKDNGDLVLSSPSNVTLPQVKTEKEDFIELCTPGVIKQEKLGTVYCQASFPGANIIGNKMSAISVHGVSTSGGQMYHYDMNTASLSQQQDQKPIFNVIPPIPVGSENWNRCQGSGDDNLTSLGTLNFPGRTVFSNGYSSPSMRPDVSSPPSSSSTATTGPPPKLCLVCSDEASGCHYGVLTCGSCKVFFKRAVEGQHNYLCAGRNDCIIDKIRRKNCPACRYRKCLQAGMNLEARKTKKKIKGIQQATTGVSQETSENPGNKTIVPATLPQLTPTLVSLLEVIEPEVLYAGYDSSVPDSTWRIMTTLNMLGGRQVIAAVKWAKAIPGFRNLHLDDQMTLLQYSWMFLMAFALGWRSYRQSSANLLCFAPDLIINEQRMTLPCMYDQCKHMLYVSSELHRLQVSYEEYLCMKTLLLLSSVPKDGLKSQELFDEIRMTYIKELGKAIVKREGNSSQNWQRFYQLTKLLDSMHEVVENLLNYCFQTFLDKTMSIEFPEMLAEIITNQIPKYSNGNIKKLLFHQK
The experiment is described as follows: Antagonist activity at recombinant GR LBD expressed in HEK293T cells co-expressing GAL4 DBD assessed as inhibition of dexamethasone-induced transactivation at 20 uM by luciferase reporter gene assay. The experiment is classed as functional, cell-based. The following applies: HEK-293T. The essentials: (§1)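 One-hybrid assay in HEK293T cells cotransfected with a Gal4 DBD–NR-LBD fusion (RXRα, LXRα, GR, PR, PPARδ or PPARγ) plus UAS-TK-Luc reporter. Compound was 20 μM, given alone or with agonist: 9cRA 0.1 μM (RXRα), TO901317 0.5 μM (LXRα), dexamethasone 50 nM (GR), progesterone 100 nM (PR), GW1516 10 μM (PPARδ), rosiglitazone 10 μM (PPARγ). Luciferase read-out; three independent experiments.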

The target of experiment [2] is T2, Retinoic acid receptor RXR-alpha (Homo sapiens) (UniProt P19793).
T2 sequence (whole entry): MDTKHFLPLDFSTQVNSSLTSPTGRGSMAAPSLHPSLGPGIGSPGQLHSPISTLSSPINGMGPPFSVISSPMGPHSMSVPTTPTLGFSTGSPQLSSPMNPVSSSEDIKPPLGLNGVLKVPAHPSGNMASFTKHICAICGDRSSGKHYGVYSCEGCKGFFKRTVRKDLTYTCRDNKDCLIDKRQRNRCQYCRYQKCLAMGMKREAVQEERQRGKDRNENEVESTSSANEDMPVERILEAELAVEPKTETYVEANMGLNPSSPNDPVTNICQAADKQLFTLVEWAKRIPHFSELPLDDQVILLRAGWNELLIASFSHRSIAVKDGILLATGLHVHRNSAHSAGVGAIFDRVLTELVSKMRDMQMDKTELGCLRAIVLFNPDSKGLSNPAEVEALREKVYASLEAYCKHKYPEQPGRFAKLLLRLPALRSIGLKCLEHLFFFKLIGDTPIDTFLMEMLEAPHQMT
The experiment is described as follows: Antagonist activity at recombinant RXRalpha LBD expressed in HEK293T cells co-expressing GAL4 DBD assessed as inhibition of 9cRA-induced transactivation at 20 uM by luciferase reporter gene assay. The experiment is classed as functional, cell-based. The following applies: HEK-293T. The essentials: as §1

Experiment [3] has as its system HEK-293T. The experiment is described as follows: Agonist activity at FXRalpha/RXRalpha expressed in HEK293T cells co-expressing GAL4 DBD after 18 hrs by luciferase based transactivation assay. The experiment is classed as functional, cell-based. As to conditions: Homo sapiens. The essentials:
(§2)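 FXR transactivation in HEK293T cells transiently transfected with pcDNA3.1-FXRα, pcDNA3.1-RXRα, pGL3-FXRE-Luc and pRL-SV40 Renilla vector. Medium was replaced 6 h after transfection with medium holding compound at varied concentrations, with or without 20 μM CDCA, for 18 h. Read-out was dual-luciferase. Three independent experiments.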

Experiment [4] has as its target T1, Glucocorticoid receptor (Homo sapiens). The experiment is described as follows: Agonist activity at recombinant glucocorticoid receptor LBD expressed in HEK293T cells co-expressing GAL4 DBD at 20 uM by transactivation assay. The format is functional, cell-based. The following applies: HEK-293T. The essentials:
as §1

Experiment [5] in a line: Antagonist activity at GST-tagged human recombinant FXRalphaLBD expressed in Escherichia coli BL21 cells assessed as inhibition of CDCA-induced SRC-1 co-activator association at 40 uM by HTRF assay. The experiment is classed as functional. The essentials: (§3)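 HTRF coactivator recruitment: 10 nM GST-human FXRαLBD (residues 238–473, E. coli BL21(DE3)), 0.83 nM anti-GST-Eu cryptate, 100 nM biotin-SRC1 peptide, 41.75 nM SA/XL665. Buffer was 50 mM Hepes pH 7.0, 125 mM KF, 0.125% CHAPS, 0.05% dry milk. Compound alone or with CDCA, 30 min at room temperature. Signal was 1000×(668/620 nm). Primary screen at 40 μM; IC50 as mean ± SE, three experiments.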
Background: Time-resolved FRET reads energy transfer from a long-lived donor to a nearby acceptor.

The subject of experiment [6] is HEK-293T. The experiment is described as follows: (§4) Antagonist activity at FXRalpha/RXRalpha expressed in HEK293T cells co-expressing GAL4 DBD assessed as inhibition of CDCA-induced transactivation after 18 hrs by luciferase reporter gene assay. The format is functional, cell-based. The following applies: Homo sapiens. The essentials: as §2
A general note: Reporter assays use an easily measured gene product as a stand-in for the process of interest.

The nature of experiment [7]: as §4. As to conditions: Homo sapiens, HEK-293T. The experiment is classed as functional, cell-based. Summed up: as §2
The test system of the next experiment is BL21. The experiment is described as follows: (§5) Antagonist activity at GST-tagged human recombinant FXRalphaLBD expressed in Escherichia coli BL21 cells assessed as inhibition of CDCA-induced SRC-1 co-activator association by HTRF assay. The experiment is classed as functional. Summed up: as §3
The nature of experiment [8]: as §5. The format is functional. Summed up:
as §3

The nature of experiment [9]: Binding affinity to FXRalphaLBD assessed as fluorescence quenching after 1 hr. The essentials:
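Untagged FXRαLBD (His-tag removed with thrombin; Ni-NTA and ion exchange purified), 1 μM, was incubated with varied compound concentrations for 1 h at 4 °C. Tryptophan fluorescence was read at 25 °C: excitation 280 nm, emission 300–400 nm, 5 nm slits. KD was fitted from quenching.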

Experiment [10] is described as follows: Binding affinity to FXRalphaLBD assessed as increase in thermal stability. The essentials: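 DSC with 2 mg/mL FXRαLBD in 20 mM Tris-HCl, 50 mM NaCl, pH 8.0, with DMSO or compound at a compound:protein ratio of 5:1, against the dialysis buffer as reference. Scan was 10–110 °C at 90 °C/h, giving Tm.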
The next experiment relates to Mus musculus. Kind of experiment: Reduction of total serum cholesterol level in cholesterol-fed C57BL/6 mouse at 50 to 100 mg/kg, po after 10 days. The format is functional. More on the design: scale not given: the % may be the effect or the level left. The following applies: dose mg/kg 50-100. The essentials: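 Male C57BL/6 mice, 8–12 weeks old, were randomized into five groups of nine. Control mice had ground chow; the other groups had chow with 2% cholesterol. Compound (50 or 100 mg/kg) or reference (100 mg/kg) was suspended in 0.5% CMC-Na and given by oral gavage; control and vehicle mice got 0.5% CMC-Na. Serum and hepatic triglyceride and total cholesterol were measured.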

Consider `COc1cc(/C=C2\C(=O)N(c3cccc([N+](=O)[O-])c3)N=C2c2ccccc2)ccc1O`, for which the inhibition entry in experiment [1] and in [2] was “inactive” throughout. Besides, the result (with HEK-293T [3]; in experiment [4]) was inactive. For the same molecule, the inhibition at 40 µM in experiment [5] turned out to be 70.4%. Further, the inhibition result in the experiment on HEK-293T [6] and with BL21 was “Dose-dependent effect” in each case. Moreover, the pIC50 in experiment [7] is 4.59; in experiment [8], 5.05. For the same molecule, the Activity result is “Dose-dependent effect” in experiment [9] and 17.2% in the experiment on Mus musculus. In experiment [9], the pKd was 4.64. In addition, the Tm in experiment [10] was 58.7 °C.

The inhibition is the change of the read-out against control, counted positive when it falls. The term pIC50 denotes the IC50 on a negative log10 scale, so that one unit is a factor of ten. What is called pKd is the Kd on a negative log10 scale, so that one unit is a factor of ten.
